The nature of assay [1]: Effective concentration required to reduce plaque formation by AD-169 strain of CMV virus in Human embryonic lung cells. Format: functional, cell-based. The procedure, abridged: (§1)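 Plaque reduction assay in human embryonic lung (HEL) cell cultures, virus input 100 plaque forming units. Viruses: CMV strains AD-169 and Davis, VZV TK+ strain OKA and TK− strain 07/1. EC50 is the concentration that reduces virus plaque formation by 50%.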

Assay [2] deals with HEL. The assay is described as follows: Minimum cytotoxic concentration of compound that causes alteration of cell morphology in human embryonic lung cells. Format: functional. The procedure, abridged:
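Human embryonic lung (HEL) cells were examined microscopically. MCC is the minimum concentration that causes a detectable alteration of cell morphology.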

In assay [3] the test system is Human alphaherpesvirus 3. The assay is described as follows: Effective concentration of compound required to reduce plaque formation by OKA strain of thymidine kinase positive VZ virus TK+ in human embryonic lung cells. As to conditions: Human alphaherpesvirus 3, lung. The class given is functional, organism-based.
The subject of assay [4] is MIA PaCa-2. The assay is described as follows: Inhibition of pancreatic carcinoma cell line (MiaPaCa-2) growth. The class given is functional, cell-based. As to conditions: Homo sapiens. The procedure, abridged:
(§2)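 Monolayers in DMEM with 10% FBS, 2 mM L-glutamine, penicillin/streptomycin, 37 °C, 5% CO2. Cells seeded on day 0, then compounds added in 5- and 10-fold dilutions (10^-8–10^-4 M) for 72 h. MTT read-out at 570 nm. Percent growth calculated relative to time-zero and untreated OD. Quadruplicates in three experiments; IC50 by linear interpolation, highest concentration reported as ">" when not reached.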

The test system of assay [5] is MOLT-4. The assay is described as follows: Inhibition of human T-lymphocyte cell line (Molt4/C8) growth. The class given is functional, cell-based.
Assay [6] has as its system HEL. The assay can be described thus: Cytotoxic concentration to reduce the 50% cell growth of human embryonic lung cells. Format: functional.
In assay [7] the test system is HEp-2. The assay is described as follows: Inhibition of laryngeal carcinoma cell line (Hep-2) growth. The class given is functional, cell-based. Conditions: Homo sapiens. The procedure, abridged: as §2
Assay [8] has as its system Human alphaherpesvirus 3. The assay is described as follows: Reduction of plaque formation by VZV07/1 strain of thymidine kinase(TK-) deficient VZ virus in human embryonic lung cells. Conditions: Human alphaherpesvirus 3, lung. Format: functional, organism-based.
Assay [9] relates to MCF7. The assay is described as follows: Inhibition of breast carcinoma cell line (MCF-7) growth. The class given is functional, cell-based. As to conditions: Homo sapiens. In a few lines:
as §2

The test system of assay [10] is HeLa. The assay is described as follows: Inhibition of cervical carcinoma cell line (HeLa) growth. Format: functional, cell-based. As to conditions: Homo sapiens. In a few lines:
as §2

Assay [11] deals with L1210. The assay is described as follows: Inhibition of murine leukemia cells (L1210) growth. As to conditions: Mus musculus. Format: functional, cell-based.
The test system of assay [12] is WI-38. The assay is described as follows: Inhibition of normal human fibroblast cell line (WI 38) growth. Format: functional, cell-based. In a few lines: as §2
The test system of assay [13] is SW-620. The assay is described as follows: Inhibition of colon carcinoma cell line (SW 620) growth. Format: functional, cell-based. Conditions: Homo sapiens. In a few lines: as §2
Assay [14] can be described thus: Effective concentration required to reduce plaque formation by Davis strain of CMV virus in Human embryonic lung cells. Format: functional, cell-based. In a few lines: as §1
For assay [15], the system named is Cytomegalovirus. The assay is described as follows: Effective concentration of the compound to reduce plaque-formation of Cytomegalovirus davis strain in human embryonic lungcell cultures. The class given is functional, organism-based. As to conditions: Human betaherpesvirus 5. In a few lines: as §1
In assay [16] the test system is Cytomegalovirus. The assay is described as follows: Effective concentration to reduce plaque formation of Cytomegalovirus AD-169 strain in human embryonic lung cell cultures. Format: functional, organism-based. As to conditions: Human betaherpesvirus 5, lung. In a few lines: as §1
Setting [17] is: Homo sapiens, HEL, read-out: CC50.

pIC50: −log10 of the molar value. Values after ≈ are worked out from the molar mass of the structure shown.

Here are results for 9 molecules from ChEMBL document CHEMBL1141177, “The novel L- and D-amino acid derivatives of hydroxyurea and hydantoins: synthesis, X-ray crystal structure study, and cytostatic and antiviral activity evaluations” (J Med Chem, 2005).

As usually defined, the EC50 is the midpoint of the concentration-response curve. Broadly, the pIC50 is the negative decadic logarithm of the IC50, by convention in mol/L. As usually defined, the CC50 is the concentration giving 50% cytotoxicity. Consider `O=C1NC(c2ccccc2)C(=O)N1Cc1ccccc1` (stereo not given), for which the EC50 in assay [1] worked out at 7.6 µg/mL (≈ 28.5 µM); in [3], 15 µg/mL (≈ 56.3 µM); in assay [8], 11 µg/mL (≈ 41.3 µM); in [14], 4 µg/mL (≈ 15 µM). In addition, in [2], the MCC is 100 µg/mL. The pIC50 in assay [4] is 4.16; in [5], under 3.70; in assay [7], 4.08; in [9], 5.48; in assay [10], under 4.00; in assay [11], under 3.70. The pIC50 is 4.10 in assay [12] and 4.01 in assay [13]. Moreover, the CC50 in assay [6] (setting [17]) came to 12.5 µg/mL (≈ 46.9 µM).
Consider `O=C1NC(c2ccccc2)C(=O)N1C1CCCC1` (stereo not given), for which the EC50 in [1] is over 20 µg/mL; in [3], over 4 µg/mL; in [8] it was 9 µg/mL (≈ 36.8 µM); in assay [14] it was over 4 µg/mL. Further, the MCC in [2] is at least 20 µg/mL. Besides, the pIC50 in assay [4] was under 4.00; in assay [5] it was under 3.70; in assay [7] it was under 4.00; in assay [9], 4.66; in assay [10], under 4.00; in [11] it was under 3.70. Besides, the pIC50 in assay [12] and in assay [13] was under 4.00 each time. The CC50 in [6] (setting [17]) stood at 27.4 µg/mL (≈ 112 µM).
Take `O=C(C(NC(=O)n1nnc2ccccc21)c1ccccc1)N1CCCCC1` (stereo not given): the EC50 in assay [1], in assay [3], in [8] and in [14] was over 80 µg/mL each time. Moreover, the MCC in assay [2] amounted to 200 µg/mL. Also, the pIC50 was at most 4.00 in assay [4]; 4.09 in assay [5]; under 4.00 in assay [7]; 4.17 in assay [9]; under 4.00 in assay [10]; 4.09 in assay [11]. Moreover, the pIC50 is at most 4.00 in [12] and under 4.00 in assay [13]. Moreover, in [6] (setting [17]), the CC50 turned out to be 188 µg/mL (≈ 517 µM).
For the molecule `CC(C)C1NC(=O)N(C2CCCC2)C1=O` (stereo not given), the 50% effective concentration (EC50) is over 100 µg/mL in assay [1], over 84 µg/mL in assay [3], over 90 µg/mL in [8] and over 100 µg/mL in [14]. Besides, the MCC in assay [2] was over 100 µg/mL. Further, the pIC50 is under 4.00 in assay [4]; under 3.70 in assay [5]; 4.01 in [7]; under 4.00 in assay [9]; under 4.00 in assay [10]; under 3.70 in assay [11]. Further, the pIC50 in assay [12] and in assay [13] was under 4.00 throughout. In addition, the CC50 in [6] (setting [17]) is over 50 µg/mL.
Take `O=C(NC(c1ccccc1)c1ccccc1)C(NC(=O)n1nnc2ccccc21)c1ccccc1` (stereo not given): the EC50 in assay [1] was over 16 µg/mL; in assay [3] it was over 3.2 µg/mL; in [8], over 3.2 µg/mL; in assay [14], over 16 µg/mL. For the same molecule, in assay [2], the MCC worked out at 80 µg/mL. Besides, the pIC50 in assay [4] is 4.37; in assay [5], 4.05; in [7], 4.23; in assay [9] it was 4.47; in [10], 4.48; in [11], 3.94. In addition, the pIC50 is 4.00 in assay [12] and 4.29 in [13]. In addition, in [6] (setting [17]), the cytotoxic concentration (CC50) is 38.3 µg/mL (≈ 83 µM).
In the case of `CC(C)C(NC(=O)n1nnc2ccccc21)C(=O)NC1CCCCC1` (stereo not given), the concentration for a half-maximal effect (EC50) in assay [1] was over 80 µg/mL; in [3] it was over 3.2 µg/mL; in [8], over 3.2 µg/mL; in assay [14], over 16 µg/mL. This molecule displayed an MCC in assay [2] of at least 80 µg/mL. In addition, the pIC50 in assay [4] is under 4.00; in assay [5] it was 4.01; in assay [7], 4.22; in assay [9], 4.10; in [10] it was 4.02; in assay [11] it was 3.97. In addition, the pIC50 in assay [12] is at most 4.00; in assay [13], under 4.00. Further, the CC50 in [6] (setting [17]) was found to be 90 µg/mL (≈ 262 µM).
With `CC(C)C1NC(=O)N(C2CCCCC2)C1=O` (stereo not given), the half-maximal effective concentration (EC50) in [1] was found to be 45 µg/mL (≈ 201 µM); in assay [3], 45 µg/mL (≈ 201 µM); in assay [8] it was 29 µg/mL (≈ 129 µM); in [14], 41 µg/mL (≈ 183 µM). In assay [2], this molecule gave an MCC of at least 100 µg/mL. Besides, the pIC50 in assay [4] is under 4.00; in assay [5], under 3.70; in assay [7] it was 4.00; in assay [9], under 4.00; in [10], under 4.00; in assay [11] it was under 3.70. The pIC50 in assay [12] and in [13] was under 4.00 each time. Besides, the CC50 in assay [6] (setting [17]) was over 50 µg/mL.
As for `Nc1ccn(C[C@@H](CO)OCP(=O)(O)O)c(=O)n1.O.O` [CIDOFOVIR], the EC50 in assay [1], in assay [15], in assay [16] and in assay [14] was 0.13 µg/mL each time. Also, the MCC in [2] is over 400 µg/mL. The CC50 in [6] and in assay [6] (setting [17]) was 21.3 µg/mL throughout.
With `Nc1nc2c(ncn2COC(CO)CO)c(=O)[nH]1` [GANCICLOVIR], the EC50 in assay [1] stood at 0.24 µg/mL (≈ 0.94 µM); in assay [15] it was 0.34 µg/mL (≈ 1.33 µM); in assay [16], 0.24 µg/mL (≈ 0.94 µM); in assay [14], 0.34 µg/mL (≈ 1.33 µM). The MCC in [2] was over 400 µg/mL.
